Data set [1] has as its system Human immunodeficiency virus 1. As to the kind of experiment: Antiviral activity against NRTI/NNRTI-resistant HIV1 L6 harboring reverse transcriptase V75I/F77L/K103N/F116Y/Q151M/M184V mutant infected in human MT4 cells. The class given is functional, organism-based. The following applies: Human immunodeficiency virus 1, L6, MT4. A digest of the protocol: (§1)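 MT-4 cells in RPMI 1640 with 10% heat-inactivated FCS were infected at the start of the experiment, with compound added across serial 5-fold dilutions in triplicate wells. Cells were seeded at 6 x 10^5 cells/ml. After 5 days, protection against virus-induced cytopathic effect was read by MTT reduction at OD540. […] Values are means ± SD of at least two experiments.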

Data set [2] concerns Human immunodeficiency virus 1. The data set is described as follows: Antiviral activity against AZT-resistant HIV1 ADP/141 harboring reverse transcriptase D67N/K70R/T215F/K219Q mutant infected in human MT4 cells. It counts as functional, organism-based. As to conditions: Human immunodeficiency virus 1, ADP/141, MT4. A digest of the protocol:
as §1

The nature of data set [3]: Selectivity index, ratio of CC50 for human MT4 cells to EC50 for HIV-2 ROD. It counts as toxicity, cell-based. As to conditions: read-out: Ratio CC50/EC50. The method, boiled down: (§2)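 Compounds added at start in serial 5-fold dilutions, triplicate wells, to mock- and virus-infected cells (100-300 CCID50 per well). After 5 days, viability by MTT reduction (OD540). Mean ± SD, at least two experiments.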

The nature of data set [4]: Cytotoxicity against human MT4 cells assessed as cell viability after 5 days by MTT assay. It counts as cell-based. The method, boiled down:
as §2

Data set [5] has as its system Human immunodeficiency virus 2. As to the kind of experiment: Antiviral activity against HIV2 ROD infected in human MT4 cells assessed as protection against virus-induced cytopathic effect after 5 days by MTT assay. It counts as functional, organism-based. The following applies: Human immunodeficiency virus 2, ISOLATE ROD, MT4, 120 h. The method, boiled down: (§3)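 MT-4 cells in RPMI 1640 with 10% heat-inactivated FCS, resuspended at 6 x 10^5 cells/ml. Compounds added at start in serial 5-fold dilutions, triplicate wells, to mock- and virus-infected cells (100-300 CCID50 per well). After 5 days, viability by MTT reduction (OD540). […] Mean ± SD, at least two experiments.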

In data set [6] the test system is Human immunodeficiency virus 1. As to the kind of experiment: Antiviral activity against HIV1 3B infected in human MT4 cells assessed as protection against virus-induced cytopathic effect after 5 days by MTT assay. As to conditions: Human immunodeficiency virus 1, 3B, MT4, 120 h. The class given is functional, organism-based. The method, boiled down: as §3
Data set [7] is described as follows: Selectivity index, ratio of CC50 for human MT4 cells to EC50 for HIV1 3B. The following applies: read-out: Ratio CC50/EC50. The class given is toxicity, cell-based. The method, boiled down:
as §2

In the next data set the test system is HuT78. As to the kind of experiment: Inhibition of NCp7 of HIV1 3B persistently infected in HUT78 cells assessed as accumulation of unprocessed Gag polyprotein after 43 hrs by Western blot analysis. It counts as cell-based. The following applies: Human immunodeficiency virus 1. A digest of the protocol:
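Washed HuT-78(IIIB) cells (2x10^5 in 1 ml) treated with compound for 43 h at 37°C. Virions pelleted from clarified supernatant (36,670 g, 2 h, 4°C), lysed, run on SDS-PAGE and transferred to PVDF. Blot probed with mouse anti-p24 (1:5000), then HRP anti-mouse (1:2500), with chemiluminescent detection.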

For `Cc1cn([C@H]2C[C@H](N=[N+]=[N-])[C@@H](CO)O2)c(=O)[nH]c1=O` [ZIDOVUDINE], the EC50 (commonly the concentration giving half of the maximal effect) in data set [1] is > 7480 nM; in data set [2], 30 nM; in data set [5], 8 nM; in data set [6], 10 nM. Further, the results for the selectivity ratio in data set [3] and in data set [7] were > 935 and > 748, respectively. In data set [4], the CC50 (usually the concentration that lowers cell viability or growth by half) at 120 h is > 7480 nM. Further, the inhibition result with HuT78 was “Dose-dependent effect”.

The values above are taken from ChEMBL document CHEMBL3745620, “Design and Synthesis of DiselenoBisBenzamides (DISeBAs) as Nucleocapsid Protein 7 (NCp7) Inhibitors with anti-HIV Activity” (J Med Chem, 2015).
